How the values were obtained:
Hepatitis C virus [1] = experiment: Antiviral activity against Hepatitis C virus genotype 1b Con 1 infected in human HuH7 cells at 10 nM after 72 hrs by luciferase assay in presence of 240 nM sofobuvir; format: functional, Hepacivirus hominis, Huh-7
In short: (§1)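 Stable Con1 GT1b bicistronic luciferase replicon in Huh-7 cells, 8000 cells/well. Test compound and a marketed DAA or clemizole added alone or together at varied concentrations, 0.5% DMSO final. 72 h at 37°C, then luciferase read with Bright-Glo. Inhibition expressed as % of untreated control, with cytotoxicity run in parallel. CI and DRI derived by the Chou–Talalay median-effect method.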

Hepatitis C virus [2] = experiment: Antiviral activity against Hepatitis C virus genotype 1b Con 1 infected in human HuH7 cells at 10 nM after 72 hrs by luciferase assay in presence of 20 uM clemizole; format: functional, Hepacivirus hominis, Huh-7; in short: as §1
Hepatitis C virus [3] = experiment: Antiviral activity against Hepatitis C virus genotype 1b Con 1 infected in human HuH7 cells at 20 nM after 72 hrs by luciferase assay in presence of 0.04 nM daclatasvir; format: functional, Hepacivirus hominis, Huh-7; in short: as §1
Hepatitis C virus [4] = experiment: Antiviral activity against Hepatitis C virus genotype 1b Con 1 infected in human HuH7 cells at 20 nM after 72 hrs by luciferase assay in presence of 5 uM clemizole; format: functional, Hepacivirus hominis, Huh-7
In short: (§2)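 Huh-7 cells stably carrying a GT1b Con1 bicistronic luciferase replicon, seeded at 8000 cells/well. The test compound and the partner DAA are dosed orthogonally at various concentrations, final 0.5% DMSO, then incubated 72 h at 37°C. Bright-Glo luciferase read-out gives replicon inhibition as % of untreated control. Cytotoxicity is checked in parallel by CellTiter-Fluor. CI and DRI are derived by the Chou–Talalay median-effect method.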

Hepatitis C virus [5] = experiment: Antiviral activity against Hepatitis C virus genotype 1b Con 1 infected in human HuH7 cells at 20 nM after 72 hrs by luciferase assay in presence of 10 uM clemizole; format: functional, Hepacivirus hominis, Huh-7; in short: as §1
Hepatitis C virus [6] = experiment: Antiviral activity against Hepatitis C virus genotype 1b Con 1 infected in human HuH7 cells at 20 nM after 72 hrs by luciferase assay in presence of 15 uM clemizole; format: functional, Hepacivirus hominis, Huh-7; in short: as §2
Hepatitis C virus [7] = experiment: Antiviral activity against Hepatitis C virus genotype 1b Con 1 infected in human HuH7 cells at 40 nM after 72 hrs by luciferase assay in presence of 0.04 nM daclatasvir; format: functional, Hepacivirus hominis, Huh-7; in short: as §2
Hepatitis C virus [8] = experiment: Antiviral activity against Hepatitis C virus genotype 1b Con 1 infected in human HuH7 cells at 40 nM after 72 hrs by luciferase assay in presence of 0.08 nM daclatasvir; format: functional, Hepacivirus hominis, Huh-7; in short: as §2
Hepatitis C virus [9] = experiment: Antiviral activity against Hepatitis C virus genotype 1b Con 1 infected in human HuH7 cells at 40 nM after 72 hrs by luciferase assay in presence of 5 uM clemizole; format: functional, Hepacivirus hominis, Huh-7; in short: as §2
Hepatitis C virus [10] = experiment: Antiviral activity against Hepatitis C virus genotype 1b Con 1 infected in human HuH7 cells at 80 nM after 72 hrs by luciferase assay in presence of 3 nM simeprevir; format: functional, Hepacivirus hominis, Huh-7; in short: as §2
Hepatitis C virus [11] = experiment: Antiviral activity against Hepatitis C virus genotype 1b Con 1 infected in human HuH7 cells at 80 nM after 72 hrs by luciferase assay in presence of 24 nM simeprevir; format: functional, Hepacivirus hominis, Huh-7; in short: as §2
Hepatitis C virus [12] = experiment: Antiviral activity against Hepatitis C virus genotype 1b Con 1 infected in human HuH7 cells at 80 nM after 72 hrs by luciferase assay in presence of 30 nM sofobuvir; format: functional, Hepacivirus hominis, Huh-7; in short: as §2
Hepatitis C virus [13] = experiment: Antiviral activity against Hepatitis C virus genotype 1b Con 1 infected in human HuH7 cells at 80 nM after 72 hrs by luciferase assay in presence of 10 uM clemizole; format: functional, Hepacivirus hominis, Huh-7; in short: as §2
Hepatitis C virus [14] = experiment: Antiviral activity against Hepatitis C virus genotype 1b Con 1 infected in human HuH7 cells at 80 nM after 72 hrs by luciferase assay in presence of 20 uM clemizole; format: functional, Hepacivirus hominis, Huh-7; in short: as §2
Hepatitis C virus [15] = experiment: Antiviral activity against Hepatitis C virus genotype 1b Con 1 infected in human HuH7 cells at 160 nM after 72 hrs by luciferase assay in presence of 0.02 nM daclatasvir; format: functional, Hepacivirus hominis, Huh-7; in short: as §1
Hepatitis C virus [16] = experiment: Antiviral activity against Hepatitis C virus genotype 1b Con 1 infected in human HuH7 cells at 160 nM after 72 hrs by luciferase assay in presence of 0.08 nM daclatasvir; format: functional, Hepacivirus hominis, Huh-7; in short: as §1
Hepatitis C virus [17] = experiment: Antiviral activity against Hepatitis C virus genotype 1b Con 1 infected in human HuH7 cells at 160 nM after 72 hrs by luciferase assay in presence of 30 nM sofobuvir; format: functional, Hepacivirus hominis, Huh-7; in short: as §1
Hepatitis C virus [18] = experiment: Antiviral activity against Hepatitis C virus genotype 1b harboring A156T NS3/4A mutation transfected in human HuH7 cells after 72 hrs by luciferase assay; format: functional, cell-based, Hepacivirus hominis; conditions: Huh-7, 72 h
In short: (§3)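 Huh-7 cells were transiently electroporated with genotype 1b replicon RNA carrying the specified mutation and plated at 10000 cells/well. Compounds were added at 0.5% DMSO final for 72 h at 37°C. Read-out was Bright-Glo luciferase. EC50 is the mean of two independent runs within 2-fold of each other. A reference drug EC50 was measured alongside each mutant replicon to validate it.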

Hepatitis C virus [19] = experiment: Antiviral activity against Hepatitis C virus genotype 1b harboring V105M mutation transfected in human HuH7 cells after 72 hrs by luciferase assay; format: functional, cell-based, Hepacivirus hominis; conditions: Huh-7, 72 h; in short: as §3
Hepatitis C virus [20] = experiment: Antiviral activity against Hepatitis C virus genotype 1b harboring M423I NS5B (thumb 2) mutation transfected in human HuH7 cells after 72 hrs by luciferase assay; format: functional, cell-based, Hepacivirus hominis; conditions: Huh-7, 72 h; in short: as §3
Hepatitis C virus [21] = experiment: Antiviral activity against Hepatitis C virus genotype 1b Con 1 infected in human HuH7 cells at 2.5 nM after 72 hrs by luciferase assay in presence of 0.04 nM daclatasvir; format: functional, Hepacivirus hominis, Huh-7; in short: as §1
Hepatitis C virus [22] = experiment: Antiviral activity against Hepatitis C virus genotype 1b Con 1 infected in human HuH7 cells at 2.5 nM after 72 hrs by luciferase assay in presence of 120 nM sofobuvir; format: functional, Hepacivirus hominis, Huh-7; in short: as §1
Hepatitis C virus [23] = experiment: Antiviral activity against Hepatitis C virus genotype 1b Con 1 infected in human HuH7 cells at 2.5 nM after 72 hrs by luciferase assay in presence of 5 uM clemizole; format: functional, Hepacivirus hominis, Huh-7; in short: as §1
Hepatitis C virus [24] = experiment: Antiviral activity against Hepatitis C virus genotype 1b Con 1 infected in human HuH7 cells at 2.5 nM after 72 hrs by luciferase assay in presence of 17.5 uM clemizole; format: functional, Hepacivirus hominis, Huh-7; in short: as §1
Hepatitis C virus [25] = experiment: Antiviral activity against Hepatitis C virus genotype 1b Con 1 infected in human HuH7 cells at 5 nM after 72 hrs by luciferase assay in presence of 0.02 nM daclatasvir; format: functional, Hepacivirus hominis, Huh-7; in short: as §2
Hepatitis C virus [26] = experiment: Antiviral activity against Hepatitis C virus genotype 1b Con 1 infected in human HuH7 cells at 5 nM after 72 hrs by luciferase assay in presence of 0.08 nM daclatasvir; format: functional, Hepacivirus hominis, Huh-7; in short: as §2
Hepatitis C virus [27] = experiment: Antiviral activity against Hepatitis C virus genotype 1b Con 1 infected in human HuH7 cells at 5 nM after 72 hrs by luciferase assay in presence of 30 nM sofobuvir; format: functional, Hepacivirus hominis, Huh-7; in short: as §2
Hepatitis C virus [28] = experiment: Antiviral activity against Hepatitis C virus genotype 1b Con 1 infected in human HuH7 cells at 5 nM after 72 hrs by luciferase assay in presence of 60 nM sofobuvir; format: functional, Hepacivirus hominis, Huh-7; in short: as §2
Hepatitis C virus [29] = experiment: Antiviral activity against Hepatitis C virus genotype 1b Con 1 infected in human HuH7 cells at 5 nM after 72 hrs by luciferase assay in presence of 240 nM sofobuvir; format: functional, Hepacivirus hominis, Huh-7; in short: as §2
Hepatitis C virus [30] = experiment: Antiviral activity against Hepatitis C virus genotype 1b Con 1 infected in human HuH7 cells at 5 nM after 72 hrs by luciferase assay in presence of 17.5 uM clemizole; format: functional, Hepacivirus hominis, Huh-7; in short: as §2

Q: How did the CI (Hepatitis C virus [1]) turn out when `O=C(c1nc2scc(C3CC3)n2c1Cl)N1CCN(C2CCCC2)C(=O)C1` was run?
A: 0.58

Q: What about the CI (Hepatitis C virus [2]) of the same compound?
A: 1.16

Q: And the CI (Hepatitis C virus [3])?
A: 0.69

Q: What about the CI (Hepatitis C virus [4]) of the same compound?
A: 0.94

Q: And the CI (Hepatitis C virus [5])?
A: 0.61

Q: And the CI (Hepatitis C virus [6])?
A: 0.79

Q: And the CI (Hepatitis C virus [7])?
A: 0.54

Q: And the CI (Hepatitis C virus [8])?
A: 0.53

Q: And the CI (Hepatitis C virus [9])?
A: 1.03

Q: What about the CI (Hepatitis C virus [10]) of the same compound?
A: 0.62

Q: What about the CI (Hepatitis C virus [11]) of the same compound?
A: 0.87

Q: What about the CI (Hepatitis C virus [12]) of the same compound?
A: 0.91

Q: What about the CI (Hepatitis C virus [13]) of the same compound?
A: 0.82

Q: And the CI (Hepatitis C virus [14])?
A: 1.41

Q: And the CI (Hepatitis C virus [15])?
A: 0.5

Q: And the CI (Hepatitis C virus [16])?
A: 0.42

Q: What about the CI (Hepatitis C virus [17]) of the same compound?
A: 0.89

Q: And the EC50 (Hepatitis C virus [18])?
A: 4 nM

Q: And the EC50 (Hepatitis C virus [19])?
A: 27200 nM

Q: And the EC50 (Hepatitis C virus [20])?
A: 9 nM

Q: And the CI (Hepatitis C virus [21])?
A: 0.89

Q: What about the CI (Hepatitis C virus [22]) of the same compound?
A: 0.9

Q: And the CI (Hepatitis C virus [23])?
A: 1.22

Q: What about the CI (Hepatitis C virus [24]) of the same compound?
A: 1.36

Q: What about the CI (Hepatitis C virus [25]) of the same compound?
A: 1.21

Q: What about the CI (Hepatitis C virus [26]) of the same compound?
A: 0.66

Q: And the CI (Hepatitis C virus [27])?
A: 0.77

Q: And the CI (Hepatitis C virus [28])?
A: 0.85

Q: And the CI (Hepatitis C virus [29])?
A: 0.74

Q: And the CI (Hepatitis C virus [30])?
A: 1.26
